# Assay outcomes (PubChem)
# SENP8 block-1 – human SENP8 protease inhibitors, primary screen, biochemical, fluorescence, Nedd8 protein substrate, uHTS; recombinant SENP8; inhibition, % at 20 µM; actives 0.64% (n = 360,000); AID 602440, 2012; in the data active means inhibition mostly above about 40%, no sharp cut-off; inactive means mostly below about 27%
# SENP6 inh – SENP6 protease inhibitors, primary screen, biochemical, luminescence, uHTS; Recombinant SENP6 catalytic domain, aminoluciferin luminescence; inhibition, % at 10 µM; actives 1.8% (n = 330,000); AID 2599, 2010;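 active means inhibition above about 50% at the single tested dose, limit read from the data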;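 further: plate controls were DMSO wells with enzyme for no effect and DMSO wells lacking enzyme for full effect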
# SENP7 block – SENP7 protease inhibitors, primary screen, biochemical, luminescence, uHTS; Sentrin-specific protease 7 (Homo sapiens), Q9BQF6; actives 1.5% (n = 330,000); inhibition, % at 5 µM; recombinant SENP7, Z-RLRGG-aminoluciferin luminescence, 40 min; AID 434973, 2010;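 active means inhibition above about 50% at the single test dose, limit read from the data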;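 further: plate controls were DMSO with enzyme for no effect and no enzyme buffer wells for full effect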
# SENP8 block-2 – SENP8 protease inhibitors, primary screen, biochemical, luminescence. inhibition, % at 10 µM. Sentrin-specific protease 8 (Homo sapiens), Q96LD8. purified SENP8, Z-RLRGG-aminoluciferin cleavage. actives 1.2% (n = 330,000); in the data active means inhibition above about 50%
# UBC13 polyUb – UBC13 polyubiquitin chain formation inhibitors, primary screen, biochemical, TR-FRET, uHTS; Ubiquitin-conjugating enzyme E2 N (Homo sapiens), P61088; inhibition, % at 20 µM; actives 0.47% (n = 330,000); in the data active means inhibition above about 45%, passing the limit was not always enough
# Apaf1 inhib – inhibitors of human Apaf-1 apoptosome, primary screen, biochemical, DEVD-Rh110 fluorescence, uHTS. actives 0.71% (n = 330,000). reconstituted apoptosome caspase-3 activity. inhibition, % at 20 µM. AID 489030, 2010. Apoptotic protease-activating factor 1 (Homo sapiens), O14727; active means inhibition of at least 40% at 20 µM;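 further: plate controls were DMSO wells for no effect and DEVD-CHO caspase inhibitor wells for full effect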
#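 Material: biochemical Apaf-1 apoptosome reconstitution. Medium: Hepes buffer, pH 7.5. Also added: cytochrome c activation, bis-DEVD rhodamine 110 substrate. Timing: 30 min compound preincubation, 50 min activation, room temperature. Measured by: rhodamine 110 fluorescence at Ex 480/Em 540 nm.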
# SENP8 confirm – SENP8 protease inhibitors, retest, confirmation, biochemical, luminescence, single concentration; shares compounds with SENP7 block; Recombinant SENP8, Z-RLRGG-aminoluciferin luminescence, 60 min; inhibition, % at 12.5 µM; actives 40% (n = 6,200);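 active means mean inhibition across replicates above about 50%, limit read from the data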
# SENP6 confirm – SENP6 protease inhibitors, confirmation, biochemical, luminescence, single concentration; shares compounds with SENP7 block; recombinant SENP6, Z-RLRGG-aminoluciferin luminescence; inhibition, % at 12.5 µM; actives 58% (n = 6,200); AID 488915, 2010
# SENP7 conf – SENP7 protease inhibitors, retest, confirmation, biochemical, luminescence, single concentration; shares compounds with SENP7 block; recombinant SENP7, Z-RLRGG-aminoluciferin luminescence, 40 min; inhibition, % at 12.5 µM; actives 69% (n = 6,200)
# Casp3 select – caspase-3 protease inhibitors, confirmation, selectivity assay for SENP inhibitor project, biochemical, single concentration; shares compounds with SENP7 block; purified caspase-3, Z-DEVD-aminoluciferin luminescence, 60 min; actives 60% (n = 6,200); inhibition, % at 12.5 µM; AID 488918, 2010;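 active means mean inhibition above about 50%, limit read from the data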;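 further: plate controls were enzyme with DMSO for no effect and wells without caspase-3 for full effect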
# SENP luc ctr – counter-screen for SENP inhibitors: luminescence interference. shares compounds with SENP7 block. Pre-incubated SENP8/Z-RLRGG-aminoluciferin, luciferase luminescence interference. inhibition, % at 12.5 µM. actives 39% (n = 6,200). AID 488919;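 active means mean inhibition above about 50% when retested at one dose, limit read from the data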;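 further: plate controls were DMSO wells with completed reaction for no effect and substrate without enzyme for full effect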
# Active calls of the source: *; i = inactive; / = no result given. Sampled rows, rich in hits. Any-hit rate of the full collection: about 3.1%.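 How the source made its calls, unless noted: active means mean inhibition above about 50% in the one-dose retest (limit read from the data); inactive means the rest.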
SMILES,SENP8 block-1,SENP6 inh,SENP7 block,SENP8 block-2,UBC13 polyUb,Apaf1 inhib,SENP8 confirm,SENP6 confirm,SENP7 conf,Casp3 select,SENP luc ctr
O=C(Nc1ccc(Cl)cc1Cl)c1ccc2c(c1)OCCO2,8,93*,92*,90*,1,-3,66*,84*,95*,88*,47
CCN1CCN(CCCNC(=O)c2ccc3c(c2)N(Cc2ccccc2)CCS3)CC1,-426,-13,-5,13,26,8,/,/,/,/,/
CCOC(=O)c1c(C)[nH]c(N=Nc2cccc(C)c2)c1C,26,62*,2,50,-39,1,49,63*,78*,28,15
CCC(=O)N1CCC1(C)C(=O)Nc1ccc(Cl)c(Cl)c1 (stereo not drawn),3,/,/,/,/,/,/,/,/,/,/
COc1ccc(-c2cn(CCC(=O)O)c(C)n2)cc1,9,85*,25,81*,0,-7,-8,85*,94*,27,40
Cc1nc(NC(=O)c2ccccc2)sc1-c1csc(NCc2ccco2)n1,-43,60*,66*,48,-11,8,28,29,36,67*,32
CNc1cccc(-c2cc(OC)ccc2OC)n1,-199,/,/,/,/,/,/,/,/,/,/
Cc1ccc(C(=O)NN=Cc2ccc3c(c2)OCO3)cc1,-127,/,/,/,/,/,/,/,/,/,/
Cc1cc(C)n2c(Nc3c(C)cccc3C)c(CC(C)C)nc2n1,-8,/,/,/,/,/,/,/,/,/,/
Nc1ccc2ccccc2c1C(=O)c1ccccc1,15,/,/,/,/,/,/,/,/,/,/
Cc1cc(C)c2c(=O)n3c(nc2c1)C(Cc1ccc(O)cc1)NC(=O)c1cc2ccccc2cc1-3 (stereo not drawn),-20,/,/,/,/,/,/,/,/,/,/
CC(=O)N1c2ccccc2N=C(c2ccc3c(c2)OCO3)C1C(=O)NCc1ccccc1 (stereo not drawn),-112,/,/,/,/,/,/,/,/,/,/
O=C(Nc1ccc(NC(=O)c2cccs2)c(Cl)c1)c1cccs1,3,63*,53*,50,5,3,48,51*,80*,48,46
O=[N+]([O-])c1ccccc1C=NNc1ccccc1,36,/,/,/,/,/,/,/,/,/,/
CN1C(C)(C)CC(O)(C(=O)O)CC1(C)C,9,/,/,/,/,/,/,/,/,/,/
COc1cc(-c2cc(NC(C)=O)c3ncc(-c4ccc(C(C)=O)cc4)n3c2)cc(OC)c1OC,i,/,/,/,/,/,/,/,/,/,/
CCc1ccc(C(=O)COC(=O)c2n[nH]c3ccccc23)cc1,-8,35,74*,77*,11,5,-16,78*,93*,61*,14
